Laboratory results from ChEMBL document CHEMBL1123501, “Inactivation of leukocyte elastase by aryl azolides and sulfonate salts. Structure-activity relationship studies” (J Med Chem, 1986).
The source made the active and inactive calls. No cut-off for these calls is given here.

Each molecule was assayed against T1, Neutrophil elastase (Homo sapiens) (UniProt P08246) (assay: Inhibitory activity against human Leukocyte elastase).
T1 sequence (whole entry): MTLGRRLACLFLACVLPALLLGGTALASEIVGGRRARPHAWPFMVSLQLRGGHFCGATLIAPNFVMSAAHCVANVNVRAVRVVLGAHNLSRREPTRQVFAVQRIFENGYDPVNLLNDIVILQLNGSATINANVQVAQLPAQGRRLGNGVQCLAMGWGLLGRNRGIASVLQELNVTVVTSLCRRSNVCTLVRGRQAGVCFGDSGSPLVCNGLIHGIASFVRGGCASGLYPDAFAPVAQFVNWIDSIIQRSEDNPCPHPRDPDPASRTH
Outline: (§1)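 Human leukocyte elastase (enzyme stock 3.4 × 10⁻⁵ M in pH 5.5 acetate) incubated at 25 °C with inhibitor (DMSO stock 3.4 × 10⁻⁴ M) in Tris buffer pH 7.2. The inhibitor:enzyme ratio was 10–50. Aliquots taken over time were added to MeOSuc-Ala-Ala-Pro-Val-pNA (stock 3.15 × 10⁻² M). Residual activity was read at 410 nm for 2 min after 30 s, against a DMSO control.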

K obs / 1 [M⁻¹ s⁻¹] | SMILES
6640 | COC(=O)C(Cc1ccccc1)NC(=O)ON1C(=O)CCC1=O (centres undefined)
500 | O=C(Nc1cn(-c2ccccc2)cn1)n1ccccc1=O
13 | COC(=O)C(Cc1cccc(C(F)(F)F)c1)NC(=O)S(=O)(=O)O (racemic)
4 | O=C(NCCc1ccccc1)S(=O)(=O)O
1100 | COC(=O)C(Cc1cccc(C(F)(F)F)c1)NC(=O)n1ccnc1 (centres undefined)
927 | O=C(Nc1cn(-c2ccccc2)cn1)ON1C(=O)CCC1=O
38 | O=C(NCCc1cccc(F)c1)n1ccnc1
823 | O=C(Nc1cn(-c2cccc(F)c2)cn1)ON1C(=O)CCC1=O
18 | O=C(NCCc1cccc(F)c1)S(=O)(=O)O
550 | COC(=O)C(Cc1ccccc1)NC(=O)S(=O)(=O)O (racemic)
483 | O=C(NCCc1cccc(C(F)(F)F)c1)n1ccnc1
13500 | O=C(Nc1cn(-c2cccc(C(F)(F)F)c2)cn1)ON1C(=O)CCC1=O
317 | O=C(Nc1cn(-c2cccc(F)c2)cn1)n1ccccc1=O
11700 | O=C(Nc1cn(-c2cccc(C(F)(F)F)c2)cn1)n1ccccc1=O
2330 | COC(=O)C(Cc1ccccc1)NC(=O)n1ccccc1=O (centres undefined)
57 | COC(=O)C(Cc1cccc(F)c1)NC(=O)S(=O)(=O)O (racemic)
318 | COC(=O)C(Cc1cccc(F)c1)NC(=O)n1ccnc1 (centres undefined)
2070 | COC(=O)C(Cc1ccccc1)NC(=O)n1ccnc1 (centres undefined)
35 | O=C(NCCc1ccccc1)n1ccnc1

Each molecule was assayed against T1, Neutrophil elastase (Homo sapiens) (assay: Compound was evaluated for the inhibitory activity against human Leukocyte elastase; Inactive).
Outline: as §1

K obs / 1 | SMILES
inactive | O=C(NCc1cccc(C(F)(F)F)c1)n1ccnc1
inactive | O=C(NCc1cccc(F)c1)n1ccnc1
inactive | O=C(Nc1ccccc1C(F)(F)F)n1ccnc1
inactive | O=C(Nc1cccc(F)c1)n1ccnc1
inactive | O=C(Nc1cccc(C(F)(F)F)c1)n1ccnc1
inactive | O=C(NCc1ccc(C(F)(F)F)cc1)n1ccnc1

These molecules were tested against T1, Neutrophil elastase (Homo sapiens) (assay: Inhibitory activity against human Leukocyte elastase; inactive (at 243-fold excess of inhibitor over enzyme)).

K obs / 1 | SMILES
inactive | O=C(Nc1cccc(C(F)(F)F)c1)S(=O)(=O)O
inactive | O=C(Nc1ccccc1)S(=O)(=O)O
inactive | O=C(Nc1ccc(Cl)cc1)S(=O)(=O)O
inactive | O=C(Nc1cccc(Cl)c1)S(=O)(=O)O
inactive | O=C(NCc1cccc(F)c1)S(=O)(=O)O
inactive | O=C(Nc1ccccc1C(F)(F)F)S(=O)(=O)O
inactive | O=C(Nc1ccc(C(F)(F)F)cc1)S(=O)(=O)O
inactive | O=C(NCc1cccc(C(F)(F)F)c1)S(=O)(=O)O
inactive | O=C(Nc1cccc(F)c1)S(=O)(=O)O
